Reference: ChEMBL document CHEMBL3526116, “Toxicological evaluation of acyl glucuronides of nonsteroidal anti-inflammatory drugs using human embryonic kidney 293 cells stably expressing human UDP-glucuronosyltransferase and human hepatocytes” (Drug Metab Dispos, 2011)
Values belong to the compound of their own block, whether it stands above or below them.

Key:
HEK293 [1] = test: Cytotoxicity against HEK293 cells expressing UGT1A3 assessed as decrease in cell viability at 1 mM measured at 24 hrs by MTT assay; assay type: ADME, cell-based; settings: human, hek293, 24 h, 1000 µM
Hepatocyte [2] = test: Cytotoxicity against human hepatocytes assessed as decrease in cell viability by measuring intracellular ATP content at 1 mM measured at 6 hrs by CellTiter-Glo luminescent assay in presence of acyl glucuronidation inhibitor (-)-borneol; assay type: cell-based; settings: 1000 µM
Method in brief: (§1)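 Human hepatocytes (pooled, cryopreserved), 2 × 10^4 cells/well on collagen in HCM with 0.5% FBS and 10 nM estradiol; 30-min preincubation ± 1 mM (-)-borneol, then drug 6 h. Intracellular ATP measured by CellTiter-Glo luminescence, percent of control cells. Triplicates, mean ± SD.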

Hepatocyte [3] = test: Cellular uptake in human hepatocytes at 1 mM measured at 6 hrs by LC-MS/MS analysis in absence of acyl glucuronidation inhibitor (-)-borneol; assay type: ADME, cell-based; settings: 1000 µM
Method in brief: (§2)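 Cryopreserved pooled human hepatocytes on collagen-coated wells, 2 × 10^5 cells/well in HCM medium with 0.5% FBS, preincubated 30 min with or without 1 mM (-)-borneol, then drug for 6 h; DMSO ≤0.2% final. Parent drug in cell fraction measured by LC-MS/MS after methanol/acetic acid extraction. Mean ± SD of triplicates.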

HEK293 [4] = test: Cytotoxicity against HEK293 cells expressing UGT1A4 assessed as decrease in cell viability at 1 mM by MTT assay; assay type: ADME, cell-based; settings: human, hek293, 1000 µM; TDE = time-dependent effect
Hepatocyte [5] = test: Cellular uptake in human hepatocytes at 1 mM measured at 6 hrs by LC-MS/MS analysis in presence of acyl glucuronidation inhibitor (-)-borneol; assay type: ADME, cell-based; settings: 1000 µM; method in brief: as §2
HEK293 [6] = test: Cytotoxicity against HEK293 cells expressing UGT assessed as decrease in cell viability at 1 mM measured up to 72 hrs by MTT assay; assay type: ADME, cell-based; settings: human, hek293, 72 h, 1000 µM
Method in brief: (§3)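 Mock and UGT1A3/UGT1A4 stable HEK293 cells given drug for up to 72 h; viability measured by WST-8-based MTT assay.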

HEK293 [7] = test: Cytotoxicity against HEK293 cells expressing UGT1A3 assessed as decrease in cell viability at 1 mM by MTT assay; assay type: ADME, cell-based; settings: human, hek293, 1000 µM; TDE = time-dependent effect
HEK293 [8] = test: Cytotoxicity against HEK293 cells expressing UGT1A4 assessed as decrease in cell viability by measuring intracellular ATP content at 1 mM by CellTiter-Glo luminescent assay; assay type: ADME, cell-based; settings: human, hek293, 1000 µM; TDE = time-dependent effect
Method in brief: (§4)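 UGT1A3 or UGT1A4 stable HEK293 cells, 2 x 10^4 cells/well in 0.1 mL DMEM with 0.5% FBS, drug for 6, 12 or 24 h. Viability from intracellular ATP via CellTiter-Glo luminescence, expressed as percent of control cells. Mean ± SD of triplicates.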

HEK293 [9] = test: Cytotoxicity against mock transfected HEK293 cells assessed as decrease in cell viability at 1 mM by MTT assay; assay type: cell-based; settings: human, hek293, 1000 µM; TDE = time-dependent effect
HEK293 [10] = test: Genotoxicity in HEK293 cells expressing UGT1A3 assessed as DNA strand breaks at 1 mM after 24 hrs by comet assay; assay type: toxicity, cell-based; settings: human, hek293, 24 h, 1000 µM
Method in brief: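 Alkaline comet assay: HEK/UGT1A3 cells seeded 24 h before, treated 24 h in DMEM with 0.5% FBS (vehicle 0.1% DMSO; MMS 0.1 mM positive control). Cells embedded in LMP agarose, lysed 1 h at 4°C at pH 10, unwound 30 min in NaOH/EDTA, electrophoresed 300 mA 20 min, ethidium-stained; tail moment scored on 150-180 comets over >3 experiments, median (IQR).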

Hepatocyte [11] = test: Cytotoxicity against human hepatocytes assessed as decrease in cell viability by measuring intracellular ATP content at 1 mM measured at 6 hrs by CellTiter-Glo luminescent assay in absence of acyl glucuronidation inhibitor (-)-borneol; assay type: cell-based; settings: 1000 µM; method in brief: as §1
HEK293 [12] = test: Cytotoxicity against mock transfected HEK293 cells assessed as decrease in cell viability by measuring intracellular ATP content at 1 mM by CellTiter-Glo luminescent assay; assay type: cell-based; settings: human, hek293, 1000 µM; TDE = time-dependent effect
Method in brief: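 Mock-transfected HEK293 cells seeded at 2 x 10^4 cells/well in DMEM with 0.5% FBS, drug added at once and incubated 6, 12 or 24 h. Viability read either by WST-8 (CCK-8) formazan absorbance at 450 nm or by intracellular ATP luminescence (CellTiter-Glo), as percent of control cells; mean ± SD of triplicates. Final DMSO ≤0.1%.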

HEK293 [13] = test: Cytotoxicity against HEK293 cells expressing UGT1A3 assessed as decrease in cell viability by measuring intracellular ATP content at 1 mM by CellTiter-Glo luminescent assay; assay type: ADME, cell-based; settings: human, hek293, 1000 µM; TDE = time-dependent effect; method in brief: as §4
Hepatocyte [14] = test: Cytotoxicity against human hepatocytes assessed as decrease in cell viability at 1 mM measured at 6 hrs […] in presence of acyl glucuronidation inhibitor (-)-borneol; assay type: cell-based; settings: 1000 µM
HEK293 [15] = test: Cytotoxicity against HEK293 cells expressing UGT assessed as LDH leakage at 1 mM after 6 to 24 hrs by spectrophotometric analysis relative to total cell LDH level; assay type: ADME, cell-based; settings: human, hek293, 1000 µM
Method in brief: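 Stable UGT-expressing or mock HEK293 lines in DMEM with 0.5% FBS, 2 x 10^4 cells/well, drug for 6, 12 or 24 h. LDH released into medium read at 490 nm (690 nm reference); percentage calculated against maximum release from control cells lysed with 1% Triton X-100.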

Hepatocyte [16] = test: Drug level in human hepatocytes assessed per 2 x 10^5 cells treated with ibuprofen at 1 mM measured at 6 hrs by LC-MS/MS analysis in presence of acyl glucuronidation inhibitor (-)-borneol; assay type: ADME, cell-based; settings: 1000 µM
Hepatocyte [17] = test: Drug level in human hepatocytes assessed per 2 x 10^5 cells treated with ibuprofen at 1 mM measured at 6 hrs by LC-MS/MS analysis in absence of acyl glucuronidation inhibitor (-)-borneol; assay type: ADME, cell-based; settings: 1000 µM
[18] = Drug level in cell culture medium treated with ibuprofen at 1 mM measured at 6 hrs by LC-MS/MS analysis in presence of acyl glucuronidation inhibitor (-)-borneol; assay type: physicochemical; settings: 1000 µM
[19] = target: T1, UDP-glucuronosyltransferase 1A3 (Homo sapiens, UniProt P35503); test: Activity of human UGT1A3 expressed in HEK293 cells assessed as enzyme-mediated compound formation in cell culture medium treated with ibuprofen at 1 mM by LC-MS/MS analysis; assay type: ADME, cell-based; settings: hek293, 1000 µM, TDE = time-dependent effect
T1 sequence (P35503 whole entry): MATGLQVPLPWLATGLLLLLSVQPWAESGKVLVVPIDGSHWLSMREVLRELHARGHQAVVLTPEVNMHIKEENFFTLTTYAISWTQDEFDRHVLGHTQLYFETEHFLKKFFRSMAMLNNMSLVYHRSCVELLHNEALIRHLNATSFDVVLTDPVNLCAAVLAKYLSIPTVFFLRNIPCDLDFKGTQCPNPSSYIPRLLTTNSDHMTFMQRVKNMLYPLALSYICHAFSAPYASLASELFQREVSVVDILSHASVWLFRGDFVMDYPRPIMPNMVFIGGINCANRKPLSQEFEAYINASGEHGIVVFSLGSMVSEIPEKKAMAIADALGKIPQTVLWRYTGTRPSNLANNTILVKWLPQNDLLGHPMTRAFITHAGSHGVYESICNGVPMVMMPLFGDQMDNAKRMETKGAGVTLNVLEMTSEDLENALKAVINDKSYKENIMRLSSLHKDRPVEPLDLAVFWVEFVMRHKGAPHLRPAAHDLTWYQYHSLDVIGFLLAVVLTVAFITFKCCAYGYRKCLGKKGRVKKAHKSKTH
Method in brief: (§5)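 HEK293 stably expressing human UGT1A3 (G418-selected), 2 x 10^5 cells/well in 1 mL DMEM with 0.5% FBS, exposed immediately to drug for 6, 12 or 24 h; DMSO ≤0.1% final. Cells and medium separated by centrifugation, cell fraction resuspended in PBS; aliquots mixed 1:1 with methanol/acetic acid (100:1), spun, supernatant analysed by LC-MS/MS. Triplicate determinations, mean ± SD.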

[20] = target: T1, UDP-glucuronosyltransferase 1A3; test: Activity of human UGT1A3 expressed in HEK293 cells assessed as enzyme-mediated compound formation in cell culture medium treated with ibuprofen at 1 mM measured at 6 to 24 hrs by LC-MS/MS analysis; assay type: ADME, cell-based; settings: hek293, 1000 µM; method in brief: as §5
[21] = Drug level in cell culture medium treated with ibuprofen at 1 mM measured at 6 hrs by LC-MS/MS analysis in absence of acyl glucuronidation inhibitor (-)-borneol; assay type: physicochemical; settings: 1000 µM
[22] = target: T1, UDP-glucuronosyltransferase 1A3; test: Activity of human UGT1A3 expressed in HEK293 cells assessed as enzyme-mediated compound formation per 2 x 10^5 cells treated with ibuprofen at 1 mM measured at 24 hrs by LC-MS/MS analysis; assay type: ADME, cell-based; settings: hek293, 24 h, 1000 µM; method in brief: as §5
Nucleic Acid = test: Ratio of drug level in human hepatocytes to HEK293 cells expressing UGT1A3 treated with ibuprofen at 1 mM; assay type: ADME, cell-based, Hepatocyte; settings: 1000 µM
Method in brief: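 Acyl glucuronide in cell fraction (pmol/2 x 10^5 cells) by LC-MS/MS after 6 h exposure in human hepatocytes without (-)-borneol, set against HEK/UGT1A3 cells (2 x 10^5 cells/well, DMEM with 0.5% FBS) exposed to the same drug level; cells pelleted at 3000 x g, resuspended in PBS, extracted with methanol/acetic acid.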

HEK293 [23] = test: Cytotoxicity against HEK293 cells expressing UGT1A4 assessed as decrease in cell viability at 1 mM measured at 24 hrs by MTT assay; assay type: ADME, cell-based; settings: human, hek293, 24 h, 1000 µM
HEK293 [24] = test: Cytotoxicity against HEK293 cells expressing UGT1A4 assessed as decrease in cell viability at 0.1 mM measured at 24 hrs […]; assay type: ADME, cell-based; settings: human, hek293, 24 h, 100 µM
HEK293 [25] = test: Cytotoxicity against HEK293 cells expressing UGT1A3 assessed as decrease in cell viability at 0.1 mM measured at 24 hrs by MTT assay; assay type: ADME, cell-based; settings: human, hek293, 24 h, 100 µM
HEK293 [26] = test: Cytotoxicity against HEK293 cells expressing UGT assessed as decrease in cell viability at 0.1 mM measured up to 72 hrs by MTT assay; assay type: ADME, cell-based; settings: human, hek293, 72 h, 100 µM; method in brief: as §3

Compound: CC(C)(Oc1ccc(CCNC(=O)c2ccc(Cl)cc2)cc1)C(=O)O [BEZAFIBRATE]
Activity (HEK293 [1]): Non-toxic

Compound: CC(=O)Oc1ccccc1C(=O)O [ASPIRIN]
Activity (HEK293 [1]): Non-toxic

Drug uptake (Hepatocyte [3]): Active
Drug uptake (Hepatocyte [5]): Active
Compound: COc1ccc2cc([C@H](C)C(=O)O)ccc2c1 [NAPROXEN]
Activity (Hepatocyte [2]): Toxic
Activity (HEK293 [4]): tde
Activity (HEK293 [6]): Non-toxic
Activity (HEK293 [7]): tde
Activity (HEK293 [8]): tde
Activity (HEK293 [9]): tde
Activity (HEK293 [10]): Non-toxic
Activity (Hepatocyte [11]): Toxic
Activity (HEK293 [12]): tde
Activity (HEK293 [13]): tde
Activity (Hepatocyte [14]): Toxic
Activity (HEK293 [15]): < 5.4%

Drug metabolism (Hepatocyte [16]): 3.5 pmol
Drug metabolism (Hepatocyte [17]): 27.7 pmol
Drug metabolism [18]: 126.5 pmol/mL
Drug metabolism [19]: tde
Drug metabolism [20]: 114.7 pmol/mL
Drug metabolism [21]: 1156.7 pmol/mL
Drug metabolism [22]: 7.2 pmol
Ratio (Nucleic Acid): 6
Compound: CC(C)Cc1ccc(C(C)C(=O)O[C@@H]2O[C@H](C(=O)O)[C@@H](O)[C@H](O)[C@H]2O)cc1 (some centres not stated)

Compound: CC1=C(CC(=O)O)c2cc(F)ccc2/C1=C\c1ccc([S+](C)[O-])cc1 (configuration not stated)
Activity (HEK293 [1]): Non-toxic

Compound: COc1c(C)c2c(c(O)c1C/C=C(\C)CCC(=O)O)C(=O)OC2 [MYCOPHENOLIC ACID]
Activity (HEK293 [1]): Non-toxic

Compound: Cc1ccc(C)c(OCCCC(C)(C)C(=O)O)c1 [GEMFIBROZIL]
Activity (HEK293 [1]): Non-toxic
Activity (HEK293 [23]): Non-toxic
Activity (HEK293 [6]): Non-toxic

Compound: Cc1cc(CC(=O)O)n(C)c1C(=O)c1ccc(Cl)cc1 [ZOMEPIRAC]
Activity (HEK293 [24]): Non-toxic
Activity (HEK293 [25]): Non-toxic
Activity (HEK293 [26]): Non-toxic
